# What was measured:
# Format in all cases: functional
# Cavia porcellus [1] = assay: In vivo reversal activity versus ~90% block by rocuronium in guinea pig
# Method in brief: (§1)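 Male Dunkin-Hartley guinea pigs (600-900 g), anaesthetized ip with pentobarbitone 10 mg/kg plus urethane 1000 mg/kg, tracheotomized and ventilated. Continuous iv rocuronium infusion (~10 nmol kg-1 min-1) was raised to a steady 85-90% block. Increasing iv doses of agent were given cumulatively. ED50 = 50% recovery versus preblock twitch, by regression. Mean ± SEM of at least two experiments, or one.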
# Mus musculus [2] = species: Mus musculus; assay: In vitro reversal activity versus ~90% block by rocuronium in isolated mouse hemidiaphragm, expressed as % of maximum reversal at 144 uM conc.
# Cavia porcellus [3] = assay: In vivo reversal activity versus ~90% block by rocuronium in guinea pig, expressed as % of maximum reversal at 12 umol/kg conc.
# Method in brief: (§2)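 Male Dunkin-Hartley guinea pigs (600-900 g) anaesthetized ip with pentobarbitone 10 mg/kg plus urethane 1000 mg/kg, tracheotomized and artificially ventilated. Continuous iv rocuronium bromide infusion (~10 nmol kg-1 min-1) raised until steady-state twitch block of 85-90%. Increasing single iv doses of reversal agent given by a separate catheter. Max reversal is peak twitch recovery versus preblock height at highest dose tested; means ± SEM, n ≥ 2 or single experiment.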
# Mus musculus [4] = species: Mus musculus; assay: In vitro reversal activity versus ~90% block by rocuronium in isolated mouse hemidiaphragm, expressed as effective conc.
# Cavia porcellus [5] = assay: In vivo reversal activity versus ~90% block by rocuronium in guinea pig, expressed as % of maximum reversal at 10 umol/kg conc.; method in brief: as §1
# Mus musculus [6] = species: Mus musculus; assay: In vitro reversal activity versus ~90% block by rocuronium in isolated mouse hemidiaphragm, expressed as % of maximum reversal at 18 uM conc.
# Cavia porcellus [7] = assay: In vivo reversal activity versus ~90% block by rocuronium in guinea pig, expressed as % of maximum reversal at 316 umol/kg conc.; method in brief: as §2
# Mus musculus [8] = species: Mus musculus; assay: In vitro reversal activity versus ~90% block by rocuronium in isolated mouse hemidiaphragm, expressed as % of maximum reversal at 360 uM conc.
EC50 (Mus musculus [4]),SMILES,ED50 (Cavia porcellus [1]),Max reversal (Mus musculus [2]),Max reversal (Cavia porcellus [3]),Max reversal (Cavia porcellus [5]),Max reversal (Mus musculus [6]),Max reversal (Cavia porcellus [7]),Max reversal (Mus musculus [8])
17.2 µM,O=C([O-])CCSCC1O[C@@H]2O[C@@H]3C(CO)O[C@H](O[C@@H]4C(CO)O[C@H](O[C@@H]5C(CO)O[C@H](O[C@@H]6C(CO)O[C@H](O[C@@H]7C(CO)O[C@H](O[C@@H]8C(CO)O[C@H](O[C@@H]9C(CO)O[C@H](O[C@H]1C(O)C2O)C(O)C9O)C(O)C8O)C(O)C7O)C(O)C6O)C(O)C5O)C(O)C4O)C(O)C3O.[Na+] (some centres not stated),1.3 µmol/kg,94.5%,100.6%,,,,
33.9 µM,C[C@H](CSCC1O[C@@H]2O[C@@H]3C(CSC[C@H](C)C(=O)N4CCCC4C(=O)[O-])O[C@H](O[C@@H]4C(CSC[C@@H](C)C(=O)N5CCCC5C(=O)[O-])O[C@H](O[C@@H]5C(CSC[C@@H](C)C(=O)N6CCCC6C(=O)[O-])O[C@H](O[C@@H]6C(CSC[C@H](C)C(=O)N7CCCC7C(=O)[O-])O[C@H](O[C@@H]7C(CSC[C@@H](C)C(=O)N8CCCC8C(=O)[O-])O[C@H](O[C@@H]8C(CSC[C@H](C)C(=O)N9CCCC9C(=O)[O-])O[C@H](O[C@@H]9C(CSC[C@@H](C)C(=O)N%10CCCC%10C(=O)[O-])O[C@H](O[C@H]1C(O)C2O)C(O)C9O)C(O)C8O)C(O)C7O)C(O)C6O)C(O)C5O)C(O)C4O)C(O)C3O)C(=O)N1CCCC1C(=O)[O-].[Na+].[Na+].[Na+].[Na+].[Na+].[Na+].[Na+].[Na+] (some centres not stated),1.49 µmol/kg,,,103.6%,35.7%,,
> 360 µM,OC[C@H]1O[C@@H]2O[C@H]3[C@H](O)[C@@H](O)[C@@H](O[C@H]4[C@H](O)[C@@H](O)[C@@H](O[C@H]5[C@H](O)[C@@H](O)[C@@H](O[C@H]6[C@H](O)[C@@H](O)[C@@H](O[C@H]7[C@H](O)[C@@H](O)[C@@H](O[C@H]8[C@H](O)[C@@H](O)[C@@H](O[C@H]1[C@H](O)[C@H]2O)O[C@@H]8CO)O[C@@H]7CO)O[C@@H]6CO)O[C@@H]5CO)O[C@@H]4CO)O[C@@H]3CO [BETADEX],20 µmol/kg,,,,,92.9%,29%

# Reference: ChEMBL document CHEMBL1135836, “Cyclodextrin-derived host molecules as reversal agents for the neuromuscular blocker rocuronium bromide: synthesis and structure-activity relationships” (J Med Chem, 2002)
